Assay results collected from several papers.
Protocols differ between the studies behind these lines.
Target: Protein-tyrosine kinase 6 (PTK6, Homo sapiens, UniProt Q13882)

| assay | conditions | remaining binding [%] | SMILES |
| --- | --- | --- | --- |
| binding, competition with immobilised ligand | 10 µM | 80 | c1cncc(-c2cccc(Nc3nccc(NC4CCCCC4)n3)c2)c1 |
| binding | 1 µM | 100 | C[C@@H]1CCN(c2nccc(-c3cnn4ncccc34)n2)C1 |
| cell-free assay, competition with immobilised ligand | 1 µM | 83 | C[C@H](c1ccc(F)cc1)N(Cc1cccc(C(=O)O)c1)C(=O)c1cnc2ccccc2c1 |
| binding, competition with immobilised ligand | 1 µM | 79 | O=C(NCCCN1CCOCC1)c1ccc(Nc2nccc(-c3cc4ccccc4s3)n2)cc1 |
| binding, competition with immobilised ligand | 1 µM | 100 | CNC(=O)[C@@H]1CC[C@@H](n2c(-c3ccc4cnccc4c3)nc3ccc(C(=O)NCc4cccc(C(N)=O)c4)cc32)C1 |
| cell-free assay, competition with immobilised ligand | 1 µM | 86 | CN(C)c1ncnc(-c2ccc3nc(Nc4cc(CN5CCN(C(=O)CC(F)(F)F)CC5)ccn4)[nH]c3c2)c1Cl |
| binding, competition with immobilised ligand | 1 µM | 100 | COc1cnc(Nc2cccc(S(N)(=O)=O)c2)nc1N1CCN(c2ccccc2)C(=O)C1 |
| cell-free assay, competition with immobilised ligand | 1 µM | 100 | O=C1NC(c2ccccn2)Sc2ccccc21 (centres unmarked) |
| binding | 1 µM | 83 | c1cnn2ncc(-c3ccnc(N4CCC45COC5)n3)c2c1 |
| binding, competition with immobilised ligand | 1 µM | 100 | C=CC(=O)N1CCC(C(=O)NCC(=O)N2CCN(c3nc(-c4cnc(N)nc4C(F)F)nc(N4CCOCC4)n3)CC2)CC1 |
| cell-free assay, competition with immobilised ligand | 1 µM | 100 | COc1cc(-c2cn(C3CCc4ccccc4N(CC(F)(F)F)C3=O)nn2)ccc1-n1ccc(C)n1 (centres unmarked) |
| binding | 1 µM | 99 | CN(C)c1ncc(F)c(-c2cnn3ncccc23)n1 |
| cell-free assay, competition with immobilised ligand | 0.1 µM | 96 | Nc1c(C(=O)NCc2ccc(C(=O)NCCCC3CCCCC3)cc2)cnn1-c1ccccc1 |
| binding | 1 µM | 100 | CN(C)c1nccc(-c2cnn3ncccc23)n1 |
| binding, competition with immobilised ligand | 1 µM | 100 | O=C(Nc1c[nH]nc1C(=O)NC1CCNCC1)c1cc(F)cc(F)c1 |
| binding | 1 µM | 100 | Cc1cnn2ncc(-c3ccnc(N(C)C)n3)c2c1 |
| binding, competition with immobilised ligand | 1 µM | 65 | O=C(c1ccc(Nc2nccc(-c3cc4ccccc4s3)n2)cc1)N1CCC(N2CCCC2)CC1 |
| cell-free assay, competition with immobilised ligand | 1 µM | 90 | CCC(=O)N[C@@H]1CC[C@H](C(=O)N(C)c2ccc(-c3nc4ccccc4o3)cc2)C1 |
| binding, competition with immobilised ligand | 1 µM | 26 | Cc1cnc(Nc2ccc(C(=O)N3CCC(N4CCCC4)CC3)cc2)nc1-c1cc2ccccc2s1 |
| binding | 1 µM | 100 | COc1ccnn2ncc(-c3ccnc(N(C)C)n3)c12 |
